MEKK3 PB1 HTS – modulators of MEKK3-MEK5 PB1 binding, primary screen, biochemical, wildtype MEKK3, multiplex bead flow cytometry, Alexa488-MEK5. 290,000 tested, 1.4% active. AID 1529, 2009. Mitogen-activated protein kinase kinase kinase 3 (Homo sapiens), Q99759. bead-based flow cytometry, Alexa488-MEK5 binding to MEKK3; actives lie on both sides; 0 = blocked by unlabeled MEK5, 100 = vehicle. binding response (% of control), % at 10 µM;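 active = binding response more than 3 SD above or below the average of its plate-row segment, actives on both sides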;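 also: Alexa488 bead fluorescence after subtracting the streptavidin-only scavenger bead signal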
Target sequence (Q99759 whole entry, looked up): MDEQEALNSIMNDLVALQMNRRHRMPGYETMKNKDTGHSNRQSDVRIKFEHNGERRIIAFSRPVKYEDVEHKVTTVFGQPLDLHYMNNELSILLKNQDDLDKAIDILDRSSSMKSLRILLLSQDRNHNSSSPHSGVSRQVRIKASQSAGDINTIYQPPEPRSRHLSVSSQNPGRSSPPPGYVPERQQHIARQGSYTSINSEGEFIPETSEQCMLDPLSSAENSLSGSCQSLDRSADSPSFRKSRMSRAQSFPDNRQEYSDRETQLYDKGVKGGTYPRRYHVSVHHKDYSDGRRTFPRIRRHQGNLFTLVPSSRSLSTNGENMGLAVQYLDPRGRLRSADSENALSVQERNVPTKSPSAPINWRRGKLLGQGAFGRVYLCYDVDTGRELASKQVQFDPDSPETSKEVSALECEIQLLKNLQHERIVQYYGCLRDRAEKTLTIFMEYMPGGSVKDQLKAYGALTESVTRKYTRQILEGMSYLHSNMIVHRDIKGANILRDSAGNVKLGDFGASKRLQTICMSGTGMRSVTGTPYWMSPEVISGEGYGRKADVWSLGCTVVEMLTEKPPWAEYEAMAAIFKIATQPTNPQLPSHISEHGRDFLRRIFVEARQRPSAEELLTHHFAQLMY
T cruzi repl – inhibitors of intracellular T. cruzi growth, primary screen, luminescence, NIH3T3 host cells | 300,000 tested, 1.4% active | inhibition, % (no concentration beside the values) | T. cruzi beta-gal in NIH3T3, 90 h | AID 1885, 2009;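 active = mean inhibition across valid replicates above about 55%, limit read from the data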;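 also: signal also drops with host cell toxicity which is not excluded here; 0% = plate median of DMSO wells and 100% = zero luminescence signal; higher percent means less beta-gal luminescence so fewer parasites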
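Test system: β-gal T. cruzi (Tulahuen C4) inside NIH/3T3 cells / Quantity: 5,000 cells/well / Measured by: luminescence from GalScreen with 0.05% NP40, read after 60 min / Medium: DMEM plus 2% FBS / Measure: parasite load inhibition, % / Reagent: Tulahuen C4 trypomastigotes, 5000/well / Schedule: co-culture of at least 90 h after 3 h attachment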
MEKK2 mut-MEK5 – MEK5 binding signal on mutant MEKK2 PB1, primary screen, biochemical, multiplex bead flow cytometry, Alexa488-MEK5. Alexa488-MEK5 binding to MEKK2 mutant. percent response, % at 10 µM. 290,000 tested, 0.35% active. AID 1530, 2009; in the data active = percent response above about 24%, passing the limit was not always enough
NS3 helicase inh – inhibitors of HCV NS3 helicase, primary screen, biochemical, Cy5 molecular beacon fluorescence; Hepatitis C virus NS3 helicase; NS3 helicase DNA unwinding; inhibition, % at 10.9 µM; 290,000 tested, 0.56% active; AID 1800, 2009;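 active = inhibition above the mean of all tested compounds plus 3 SD, set per campaign, cut at about 35% in these data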;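 also: 0% = DMSO wells and 100% = thioflavine S control wells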
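Assay system – hepatitis C virus NS3 helicase domain fragment enzyme · Buffer or medium – MOPS pH 6.5, MgCl2, DTT, Tween20, BSA · Reagent – Cy5/quencher beacon DNA duplex and ATP to start · Compound – single 10.9 µM dose · Timing – 1 h at 25 °C · Technique – Cy5 beacon fluorescence read at start and 1 h · Measure – % inhibition of unwinding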
DNA FID counter – compounds displacing fluorescent DNA intercalator, primary screen, artefact control for HCV NS3 helicase inhibitor project, biochemical, FID fluorescence | 290,000 tested, 0.17% active | DNA fluorescent intercalator displacement | inhibition, % at 7.9 µM; in the data active = inhibition above about 37%;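 also: 0% = vehicle and 100% = reference compound; higher means more ethidium bromide displaced from hairpin DNA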
MEKK2wt PB1 HTS – modulators of MEK5 binding to wildtype MEKK2, primary screen, biochemical, multiplex bead flow cytometry, Alexa488-MEK5 | 290,000 tested, 1.1% active | binding response (% of control), % at 10 µM | Alexa488-MEK5 binding to MEKK2 WT; actives lie on both sides | Mitogen-activated protein kinase kinase kinase 2 (Homo sapiens), Q9Y2U5; in the data active = binding response below about 67% or above about 130%
MEKK2wt confirm – modulators of MEK5 binding to wildtype MEKK2, confirmation, biochemical, single concentration, multiplex bead flow cytometry; Alexa488-MEK5 binding to MEKK2 WT; actives lie on both sides; AID 1892, 2009; shares compounds with MEKK3 PB1 HTS; binding response (% of control), % at 10 µM; 5,900 tested, 2.4% active; in the data active = binding response below about 16% or above about 210%; inactive = in between
MEKK2mut confirm – mutant MEKK2 PB1-MEK5 binding signal retest – biochemical, single concentration, multiplex bead flow cytometry, confirmation; shares compounds with MEKK3 PB1 HTS; Alexa488-MEK5 binding to MEKK2 mutant; percent response, % at 10 µM; 5,900 tested, 2% active; in the data active = percent response mostly above about 71%, no sharp cut-off; inactive = mostly below about 38%;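 also: higher means compound restores mutant binding toward wildtype level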
MEKK3 confirm – MEKK3 wild-type PB1 binding to MEK5, inhibitors, confirmation, biochemical, bead multiplex flow cytometry, single concentration, wildtype. Alexa488-MEK5 binding to MEKK3; hits give low values. binding response (% of control), % at 10 µM. 5,900 tested, 1.8% active. shares compounds with MEKK3 PB1 HTS;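 active = binding response below 72% of control, or above a set upper limit, though filed actives all read lower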;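 also: 100% = DMSO only wells and 0% = binding blocked by excess unlabeled MEK5; lower values mean stronger disruption of MEK5 binding to MEKK3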
* marks the source's active call; other numbers are inactive results; x = no result given; [ ] = remark or other dose. Only some compounds are listed: those with a hit (about 4.1% of all), similar ones and a draw of the others.

SMILES | MEKK3 PB1 HTS | T cruzi repl | MEKK2 mut-MEK5 | NS3 helicase inh | DNA FID counter | MEKK2wt PB1 HTS | MEKK2wt confirm | MEKK2mut confirm | MEKK3 confirm
CC(=O)NCc1ccc(S(=O)(=O)NC(C(=O)O)C(C)C)cc1 (stereo unspecified) | 111 | -4 | -6 | -7 | -4 | 100 | x | x | x
CC(=O)Nc1c2c3c(cccc3n(C)c1=O)C(=O)c1ccccc1-2 | 86 | 1 | -12 | 2 | 4 | 95 | x | x | x
CCc1ccc(OCC(=O)Oc2ccc([N+](=O)[O-])cc2)cc1 | 39*[inhibitor] | -2 | -15 | 18 | 6 | 50*[inhibitor] | 110 | 12 | 105
Cc1sc2ncnc(SCC#N)c2c1C | 90 | -21 | -7 | 4 | 5 | 93 | x | x | x
Clc1ccc(-c2ncc3ccccn23)cc1 | 105 | -16 | -9 | -2 | -12 | 89 | x | x | x
CCOC(=O)C(C)Sc1nc(=O)n2cc(C)ccc2n1 (stereo unspecified) | 45*[inhibitor] | -8 | -15 | -2 | -2 | 54 | 117 | 7 | 103
COc1ccc(C(CC(=O)O)NC(=O)c2ccco2)cc1OC (stereo unspecified) | 110 | -14 | 24* | -6 | -2 | 111 | 101 | -1 | 99
CC1CCc2c(C(=O)NCC3CCCO3)csc2C1 (stereo unspecified) | 99 | 11 | 1 | -1 | -6 | 96 | x | x | x
Nc1ccccc1SC1CC(=O)N(c2ccccc2Cl)C1=O (stereo unspecified) | 49*[inhibitor] | -10 | -24 | -1 | -11 | 59 | 101 | 7 | 102
CCOc1cc(CNCCO)cc(Br)c1OCc1ccccc1Cl | 102 | 32 | 12 | -103 | 29 | 142* | 148 | 33 | 104
COc1cc(CNCCc2c[nH]c3ccccc23)ccc1OCc1ccc(F)cc1 | 106 | 53 | 47* | -19 | 18 | 197* | 144 | 14 | 87
COc1ccc(CCN(C)CC(O)COc2c(C)ccc(C)c2C)cc1OC (stereo unspecified) | 104 | 46 | 3 | -29 | 19 | 109 | x | x | x
CN1CCc2c(sc3c2C(=O)NC(c2cn(Cc4ccccc4)c4ccccc24)N3)C1 (stereo unspecified) | 92 | 21 | 66* | -38 | -3 | 182* | 240* | 107* | 109
Cn1cnc([N+](=O)[O-])c1N=C(N)N | 92 | -8 | -2 | -4 | -3 | 97 | x | x | x
CCn1c(COc2ccc(=O)n(-c3ccccc3)n2)n[nH]c1=S | 129* | -1 | 4 | -4 | -6 | 117 | 89 | -8 | 94
Nc1ccc(Sc2nnnn2-c2ccccc2)c(Cl)c1 | 1.0*[inhibitor] | 16 | -26 | -4 | -12 | -3.0*[inhibitor] | 100 | -2 | 102
COC(=O)c1[nH]c2cc(OC)ccc2c1NC(=O)CCN1CCSCC1 | 124* | -4 | 7 | 4 | -5 | 125 | 98 | 2 | 100
CC(C)(C)c1cc[n+](/C(C(=S)NC2CC2)=C(/[O-])c2ccc(Cl)s2)cc1 | 81*[inhibitor] | -11 | -2 | -4 | -1 | 80 | 95 | -7 | 97
COCC(C)n1c(C)cc(C(=O)COC(=O)CNC(=O)c2ccccc2)c1C (stereo unspecified) | 131* | -10 | 0 | -1 | -14 | 106 | 102 | 4 | 101
Cn1c(-c2ccccc2)c(CCO)c2ccccc21 | 101 | -4 | -5 | 2 | -10 | 94 | x | x | x
CCOc1ccccc1CN1C(=O)c2ccccc2C1C(=O)NC(C)CC (stereo unspecified) | 128* | -8 | 5 | -4 | -10 | 123 | 97 | -7 | 97
O=[N+]([O-])/C(=C\Nc1ccccc1Cl)S(=O)(=O)c1ccccc1 | 102 | x | 1 | 11 | -1 | 103 | x | x | x
CC(C(=O)NCCc1ccc(Cl)cc1)n1c(=O)c2cccn2c2cccnc21 (stereo unspecified) | 106 | 7 | 9 | -5 | -29 | 99 | x | x | x
S=c1[nH]nc(-c2ccc(Cl)cc2)n1-c1ccc2c(c1)OCCO2 | 197* | 3 | 1 | 5 | -18 | 109 | 1.0*[inhibitor] | -29 | 2.0*
CCCCn1cc(S(=O)(=O)c2ccccc2)c(=O)c2cc(C)ccc21 | 101 | -3 | -8 | -7 | -19 | 96 | x | x | x
SMILES | MEKK3 PB1 HTS | T cruzi repl | MEKK2 mut-MEK5 | NS3 helicase inh | DNA FID counter | MEKK2wt PB1 HTS | MEKK2wt confirm | MEKK2mut confirm | MEKK3 confirm
COc1ccc(C2C(C#N)=C(N)Oc3c2sc2nc(C)cc(C)c32)cc1 (stereo unspecified) | 101 | 36 | -4 | 1 | -1 | 94 | x | x | x
CCc1nc2sc3ccccc3c(=O)c2c(=O)n1Cc1ccco1 | 105 | 5 | 0 | 22 | -13 | 102 | x | x | x
COc1cccc(C(=O)NC(=S)Nc2ccc(N3CCCC3)cc2)c1 | 88 | -6 | -16 | -11 | 0 | 91 | x | x | x
Cc1cc(CN(C)Cc2ccc(OCC(O)CN(C)Cc3ccccc3)cc2)on1 (stereo unspecified) | 66 | 25 | -19 | -20 | 26 | 77 | x | x | x
Cc1c(NC(=S)NNC(=O)CCC(=O)O)c(=O)n(-c2ccccc2)n1C | 99 | 1 | 2 | -4 | -2 | 104 | x | x | x
COc1ccc(N2C(=O)C3ON(C4SC(=S)N(C)C4(C)C)C(c4ccc([N+](=O)[O-])cc4)C3C2=O)cc1 (stereo unspecified) | 104 | -8 | 1 | 10 | -1 | 99 | x | x | x
Cc1ccc(/C=N/NC(=O)c2cccc([N+](=O)[O-])c2)o1 | 133* | -8 | 4 | 6 | 3 | 105 | 115 | 10 | 104
N#Cc1nc(-c2ccccc2)oc1NCCN1CCCCC1 | 2.0*[inhibitor] | -10 | -21 | 3 | 2 | 3.0*[inhibitor] | 108 | 2 | 104
N#C/C(=C\c1ccccc1[N+](=O)[O-])C(=O)NC1CCCCC1 | 40*[inhibitor] | -3 | -17 | 2 | -6 | 47*[inhibitor] | 97 | -6 | 99
Brc1ccc(-n2cnc(-c3ccccc3)c2)cc1 | 99 | -4 | 1 | 5 | -25 | 94 | x | x | x

High-throughput results deposited in PubChem by several laboratories.
